# Assay results reported in ChEMBL document CHEMBL1140733, “Comprehensive study of sansalvamide A derivatives and their structure-activity relationships against drug-resistant colon cancer cell lines” (J Med Chem, 2008).
# Peptide text beside a SMILES is read from it.
# Assays:
# HCT-116 [1] = test: Selectivity for multidrug-resistant human HCT116 cells over human WS1 cells; format: functional
# HCT-15 [2] = test: Selectivity for multidrug-resistant human HCT15 cells over human WS1 cells; format: functional
# HCT-15 [3] = test: Cytotoxicity against multidrug-resistant human HCT15 cells at 1 uM by thymidine incorporation assay; format: functional
# Method in brief: (§1)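 HCT-116 cells were grown in IMDM and HCT-15 in RPMI 1640, each with L-glutamine, 10% FBS and penicillin-streptomycin, at 3000 cells/well. Compound was applied at 1 µM in 1% DMSO for 72 h total, with 3H-thymidine added for the final 16 h. Percent growth inhibition versus DMSO controls was scintillation-counted, averaging three wells in each of three assays.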
# HCT-116 [4] = test: Cytotoxicity against multidrug-resistant human HCT116 cells by thymidine incorporation assay; format: functional, cell-based
# Method in brief: (§2)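 Cells (3000/well) were plated in IMDM (HCT-116), RPMI 1640 (HCT-15) or MEM (WS-1), each with L-glutamine, 10% FBS and 0.1% penicillin-streptomycin. Compounds in DMSO (1% in all wells) were added after about 6 h and left for 72 h, with 3H-thymidine pulsed for the last 16 h. Uptake was scintillation-counted against DMSO controls. IC50 came from four-concentration curves, three experiments in quadruplicate.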
# HCT-15 [5] = test: Cytotoxicity against multidrug-resistant human HCT15 cells by thymidine incorporation assay; format: functional, cell-based; method in brief: as §2
# [6] = Cytotoxicity against human WS1 cells by thymidine incorporation assay; format: cell-based; method in brief: as §2
# HCT-116 [7] = test: Cytotoxicity against multidrug-resistant human HCT116 cells at 1 uM by thymidine incorporation assay; format: functional; method in brief: as §1
Structure (SMILES),Ratio IC50 (HCT-116 [1]),Ratio IC50 (HCT-15 [2]),inhibition at 1 µM (HCT-15 [3]) [%],IC50 (HCT-116 [4]) [µM],IC50 (HCT-15 [5]) [µM],IC50 [6] [µM],inhibition at 1 µM (HCT-116 [7]) [%]
CC(C)C[C@@H]1NC(=O)[C@H](Cc2ccccc2)NC(=O)[C@@H](Cc2ccccc2)N(C)C(=O)[C@H](C(C)C)NC(=O)[C@H](CC(C)C)NC1=O,>250,>250,57,0.8,0.7,200,59
"CC(C)C[C@@H]1NC(=O)[C@H](Cc2ccccc2)NC(=O)[C@H](CC(C)C)NC(=O)[C@@H](C(C)C)N(C)C(=O)[C@H](CC2CCCCC2)NC1=O (HELM PEPTIDE1{[Cha].[CC(C)[C@H](C(=O)[*:2])N(C)[*:1]].L.F.L}$PEPTIDE1,PEPTIDE1,1:R1-5:R2$$$V2.0)",,,60,2.1,0.8,4,48
"CC(C)C[C@@H]1NC(=O)[C@H](C(C)C)NC(=O)[C@H](CC(C)C)N(C)C(=O)[C@@H](CC(C)C)NC(=O)[C@@H](Cc2ccccc2)NC1=O (HELM PEPTIDE1{[dL].[meL].V.L.[dF]}$PEPTIDE1,PEPTIDE1,1:R1-5:R2$$$V2.0)",,,42,0.7,2.2,136,64
